Laboratory results taken from ChEMBL document CHEMBL1134792, “Antimitotic antitumor agents: synthesis, structure-activity relationships, and biological characterization of N-aryl-N'-(2-chloroethyl)ureas as new selective alkylating agents” (J Med Chem, 2001).
Active and inactive are the calls of the source. The rule behind the calls is not given here.

Key:
[1] = tested on: L1210; experiment: Dose required to inhibit cell growth was determined against L1210 cell line of murine lymphocytotic leukemia; type: functional, cell-based; details: Mus musculus
Summary of the method: (§1)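 Alamar Blue growth assay. (1–5) × 10^3 cells per well preincubated 24 h, then exposed to increasing drug concentrations for 72 h at 37 °C. Medium replaced with PBS containing 20% Alamar Blue, fluorescence read at 485/590 nm. IC50 is the dose inhibiting growth by 50%.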

[2] = tested on: CHO; experiment: Dose required to inhibit cell growth was determined against CHO cell line; type: functional, cell-based; details: Cricetulus griseus; summary of the method: as §1
[3] = Glutathione activity was measured after incubation with a conc. of 500 uM
Summary of the method: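 Cell-free thiol assay. GSH 500 µM with 1 mM EDTA and 500 µM drug (from 2% ethanol solution) in 0.1 M phosphate buffer pH 7.4, 60 min at room temperature. DTNB (0.133 mM) was then added and A412 read. Reported as % of no-drug control, in triplicate.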

[4] = tested on: HT-29; experiment: Dose required to inhibit cell growth was determined against HT-29 cell line of human adenocarcinoma; type: functional, cell-based; summary of the method: as §1
[5] = tested on: P388; experiment: Dose required to inhibit cell growth was determined against P388D1 cell line of murine lymphocytotic leukemia; type: functional, cell-based; details: Mus musculus; summary of the method: as §1
[6] = tested on: MDA-MB-231; experiment: (§2) DNA damages caused in MDA-MB-231 cells after 2 hr exposure to a concentration of 400 uM; type: functional, Homo sapiens
Summary of the method: (§3)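 Growing MDA-MB-231 cells held 2 h at 37 °C in medium with or without 400 μM compound. Cells washed in cold PBS and lysed in Tris/SDS/EDTA/deferoxamine/proteinase K buffer. DNA isolated by salting out, then 3'-end labeled by T4 DNA polymerase nucleotide exchange. Incorporated radioactivity measured by dot filtration, expressed as dCps exchanged/ng DNA. Means ± SD, ≥3 determinations.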

[7] = target: T1, Glutathione reductase, mitochondrial (Homo sapiens) (UniProt P00390); experiment: Glutathione reductase activity was measured after incubation with a conc. of 500 uM; type: functional
T1 sequence (whole entry): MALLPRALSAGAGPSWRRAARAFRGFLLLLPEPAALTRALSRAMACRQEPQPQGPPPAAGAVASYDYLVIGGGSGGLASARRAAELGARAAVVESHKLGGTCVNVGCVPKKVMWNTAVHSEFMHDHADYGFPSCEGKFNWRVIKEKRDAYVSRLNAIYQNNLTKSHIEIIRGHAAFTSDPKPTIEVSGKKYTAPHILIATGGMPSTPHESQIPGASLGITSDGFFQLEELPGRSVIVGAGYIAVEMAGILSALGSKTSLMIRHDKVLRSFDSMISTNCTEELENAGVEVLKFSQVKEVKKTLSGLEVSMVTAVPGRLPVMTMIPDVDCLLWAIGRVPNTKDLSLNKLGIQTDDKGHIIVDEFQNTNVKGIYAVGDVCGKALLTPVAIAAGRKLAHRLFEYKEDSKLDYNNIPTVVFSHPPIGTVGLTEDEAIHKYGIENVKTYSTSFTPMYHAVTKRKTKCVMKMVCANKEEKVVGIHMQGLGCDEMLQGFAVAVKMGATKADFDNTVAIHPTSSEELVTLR
Summary of the method: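 Purified glutathione reductase (0.016 U/mL) with 100 µM NADPH, 1 mM EDTA, 1 mg/mL BSA and 500 µM drug (from 2% ethanol solution) in 0.1 M phosphate pH 7.4, preincubated 60 min at 30 °C. GSSG was then added for 60 min at 30 °C. Activity is the […] over 3 min, as % of no-drug control, in triplicate.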

[8] = tested on: MDA-MB-231; experiment: Dose required to inhibit cell growth was determined against MDA-MB-231 cell line of human non-hormone dependent breast carcinoma; type: functional, cell-based; summary of the method: as §1
[9] = tested on: K562; experiment: Dose required to inhibit cell growth was determined against K562 cell line of chronic myelogenous leukemia; type: functional, cell-based; details: Homo sapiens; summary of the method: as §1
[10] = tested on: P388; experiment: Dose required to inhibit cell growth was determined against P388D1 cell line of murine lymphocytotic leukemia; NA= Not active represents IC50 >400 uM; type: functional, cell-based; details: Mus musculus
Summary of the method: (§4)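 Alamar Blue growth-inhibition assay. Cells ((1–5) × 10³ per well) were preincubated for 24 h, then exposed to increasing drug concentrations for 72 h at 37 °C. Alamar Blue (20%) was added and fluorescence read at ex 485 / em 590 nm. IC50 is the dose inhibiting growth by 50%. Means of ≥3 independent determinations.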

[11] = tested on: HT-29; experiment: Dose required to inhibit cell growth was determined against HT-29 cell line of human adenocarcinoma; NA= Not active represents IC50 >400 uM; type: functional, cell-based; summary of the method: as §4
[12] = tested on: LoVo; experiment: Dose required to inhibit cell growth was determined against LoVo cell line of human adenocarcinoma; NA= Not active represents IC50 >400 uM; type: functional, cell-based; summary of the method: as §4
[13] = tested on: MDA-MB-231; experiment: Dose required to inhibit cell growth was determined against MDA-MB-231 cell line of human non-hormone dependent breast carcinoma; NA= Not active represents IC50 >400 uM; type: functional, cell-based; summary of the method: as §4
[14] = tested on: MDA-MB-231; experiment: Beta tubulin alkylation activity in MDA-MB-231 cells; type: functional, Homo sapiens; set-up: concentration or dose not given beside the values
Summary of the method: (§5)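 MDA-MB-231 cells (~5 × 10^6), exponentially growing, exposed to 30 μM compound for 24 h at 37 °C. Lysed in Laemmli buffer, run on 10% SDS-PAGE, immunoblotted with anti-β-tubulin (TUB 2.1, 1:500) and peroxidase anti-mouse secondary, ECL detection. Normal and alkylated band densities integrated to give % alkylated β-tubulin. Representative of three experiments.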

[15] = tested on: LoVo; experiment: Dose required to inhibit cell growth was determined against LoVo cell line a human colon adenocarcinoma; NA= Not active represents IC50 >400 uM; type: functional, cell-based; summary of the method: as §4
[16] = tested on: CHO; experiment: Dose required to inhibit cell growth was determined against CHO cell line; Not active represents IC50 >400 uM; type: functional, cell-based; details: Cricetulus griseus; summary of the method: as §4
[17] = tested on: MDA-MB-231; experiment: Dose required to inhibit cell growth was determined against MDA-MB-231 cell line of human non-hormone dependent breast carcinoma; Not active represents IC50 >400 uM; type: functional, cell-based; summary of the method: as §4
[18] = tested on: K562; experiment: Dose required to inhibit cell growth was determined against K562 cell line of chronic myelogenous leukemia; Not active represents IC50 >400 uM; type: functional, cell-based; details: Homo sapiens; summary of the method: as §4
[19] = tested on: LoVo; experiment: Dose to inhibit cell growth determined against LoVo cell line of human adenocarcinoma; type: functional, cell-based; summary of the method: as §1
[20] = tested on: HT-29; experiment: Dose required to inhibit cell growth was determined against HT-29 cell line of human adenocarcinoma; Not active represents IC50 >400 uM; type: functional, cell-based; summary of the method: as §4
[21] = Alkylating activity by using 4-(4-nitrobenzyl)-pyridine (NBP) colorimetric assay
Summary of the method: (§6)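 NBP colorimetric assay. Drug at 400 nmol/mL in ethanol was mixed with 10% NBP in ethanol and 50 mM sodium acetate pH 4.3, then heated at 80 °C for 60, 90, 120 or 150 min. Samples were chilled and basified with KOH/ethanol, and A570 was read against a drug-free blank. The alkylation rate (A570/min) is the slope of a linear regression of absorbance vs time. Mean ± SD of ≥3 independent experiments.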

[22] = tested on: MDA-MB-231; experiment: Beta tubulin alkylation activity in MDA-MB-231 cells; not determined; type: functional, Homo sapiens; summary of the method: as §5
[23] = Alkylating activity using 4-(4-nitrobenzyl)-pyridine(NBP) colorimetric assay
[24] = tested on: MDA-MB-231; experiment: DNA damages caused in MDA-MB-231 cells after 2 hr compound exposure to 400 uM concentration; type: functional, Homo sapiens; summary of the method: as §3
[25] = tested on: MDA-MB-231; experiment: as §2; type: functional; summary of the method: as §3
[26] = Alkylating activity by using 4-(4-nitrobenzyl)-pyridine(NBP) colorimetric assay; summary of the method: as §6
[27] = tested on: CHO; experiment: Dose required to inhibit cell growth was determined against CHO cell line; NA= Not active represents IC50 >400 uM; type: functional, cell-based; details: Cricetulus griseus; summary of the method: as §4

Row | SMILES | IC50 [1] | IC50 [2] | IC50 [4] | IC50 [5] | IC50 [8] | IC50 [9] | Activity [14] | NA [16] | NA [17] | IC50 [19] | other results
1 | O=NN(CCCl)C(=O)NCCCl [CARMUSTINE] | 4.5 µM | 8.2 µM | 17 µM | 5.9 µM | 7.4 µM | 9 µM |  |  |  |  | Activity [3]: 50%; DNA damage [6]: 19.9 10e7 exchanged dCps (ng of DNA); Activity [7]: 20%
2 | O=C(NCCCl)Nc1cccc2c1CCCC2 | 55 µM | 56 µM |  |  |  | 76 µM |  |  |  |  | NA [10]: inactive; NA [11]: inactive; NA [12]: inactive; NA [13]: inactive
3 | O=C(NCCCl)Nc1ccccc1 | 57 µM |  | > 100 µM |  | 140 µM | > 100 µM | 0% |  |  |  | NA [10]: inactive; NA [15]: inactive
4 | CNC(=O)Nc1ccc(C(C)(C)C)cc1 | 80 µM |  | 196 µM |  |  |  |  | inactive | inactive |  | NA [18]: inactive
5 | O=C(NCCCl)Nc1ccc2ccccc2c1 | 3 µM | 7.2 µM | 5.5 µM | 5.3 µM | 6.1 µM | 3 µM | 47% |  |  | 6.2 µM | DNA damage [6]: 1.89 10e7 exchanged dCps (ng of DNA)
6 | CCNC(=O)Nc1ccc(C(C)C)cc1 | 35 µM |  |  |  |  | 142 µM |  | inactive | inactive |  | NA [20]: inactive
7 | O=C(O)CCCc1ccc(N(CCCl)CCCl)cc1 [CHLORAMBUCIL] | 3 µM | 30 µM | > 100 µM | 7 µM | 80 µM | 11 µM |  |  |  | 9 µM | DNA damage [6]: 12.7 10e7 exchanged dCps (ng of DNA); Activity [21]: 39 A570 min-1
8 | CCNC(=O)Nc1ccc(C(C)(C)C)cc1 |  |  | 83 µM |  |  | 84 µM |  | inactive | inactive |  | Activity [22]: 0; Activity [23]: 0.07
9 | O=C(NCCCl)Nc1ccc(I)cc1 | 3.8 µM | 4.8 µM | 3.9 µM | 5.4 µM | 5.7 µM | 2.1 µM | 44% |  |  | 5.4 µM | Activity [3]: 100%; Activity [21]: 3.1 A570 min-1; Activity [7]: 98%; DNA damage [24]: 2.66 10e7 exchanged dCps (ng of DNA)
10 | O=C(NCCCl)Nc1ccc2c(c1)CCC2 | 5 µM | 10 µM | 10 µM | 7.3 µM | 10 µM | 5.5 µM | 43% |  |  | 5.1 µM | DNA damage [25]: 2.37 10e7 exchanged dCps (ng of DNA); Activity [26]: 3.5 A570 min-1
11 | CNC(=O)Nc1ccc(C(C)C)cc1 | 135 µM |  |  |  |  | 198 µM |  | inactive | inactive |  | NA [20]: inactive
12 | CCC(C)c1ccc(NC(=O)NC)cc1 (configuration not stated) | 62 µM |  |  |  |  | 142 µM |  | inactive | inactive |  | NA [20]: inactive
13 | Cc1cc(C)nc(NC(=O)NCCCl)c1 | 144 µM |  |  |  | 50 µM | 113 µM |  |  |  |  | NA [10]: inactive; NA [12]: inactive; NA [27]: inactive
14 | CCCCCCc1ccc(NC(=O)NCCCl)cc1 | 5 µM | 15 µM | 12 µM | 8.2 µM | 15 µM | 7.1 µM | 34% |  |  | 6.1 µM | Activity [3]: 100%; Activity [7]: 99%; Activity [26]: 3.1 A570 min-1; DNA damage [24]: 2.32 10e7 exchanged dCps (ng of DNA)
